Experimental data from different studies.
Lines come from different studies, so protocols differ.
Target: Tyrosine-protein kinase Fes/Fps (FES, Homo sapiens, UniProt P07332)

Structure (SMILES) | assay | conditions | measurement | value
Cn1cncc1[C@@](O)(COc1ccc(C#N)cc1-c1ccc(OC(F)(F)F)cc1)c1ccc(C#N)cc1 | cell-free assay, competition with immobilised ligand | 1 µM | remaining binding | 100%
C[C@H](C(=O)N[C@H]1COc2ccccc2[C@@H]1S(C)(=O)=O)c1ccc(F)cc1 | enzyme activity, inhibitor | 10 µM | inhibition | -14%
C#Cc1n[nH]c2c(-c3cn([C@@H](C)c4ccccc4)c(=O)[nH]c3=O)cc(F)cc12 | enzyme activity, inhibitor | 0.1 µM | inhibition | 7.4%
CC(C)(C)c1cc(C=C(C#N)C#N)cc(Br)c1O | enzyme activity, inhibitor | 0.5 µM | remaining activity | 105%
Nc1ncc(-c2nc(N3CCOCC3)nc(N3CCOCC3)n2)c(C(F)F)n1 | binding, competition with immobilised ligand | 10 µM | remaining binding | 91%
C#Cc1n[nH]c2c(-c3cn(C(C)c4ccccn4)c(=O)[nH]c3=O)cc(F)cc12 (stereo not drawn) | enzyme activity, inhibitor | 1 µM | inhibition | 5.3%
Cn1cc(-c2cc(F)cc(N3CCn4c(cc5c4CCCC5)C3=O)c2CO)cc(Nc2ccc(N3CCN(C4COC4)CC3)cn2)c1=O | enzyme activity, inhibitor | 0.1 µM | inhibition | 9%
c1ccc(C(NCCNC(c2ccccc2)c2ccccc2)c2ccccc2)cc1 | enzyme activity, inhibitor | 10 µM | inhibition | -2%
O=c1[nH]c2ccccc2n1C1CCN(Cc2ccc(-c3[nH]c4cc5ncnc5cc4nc3-c3ccccc3)cc2)CC1 | cell-free assay | 0.5 µM | remaining signal | 101%
Cc1nn(C)cc1-c1nc2c(N3CCN(Cc4ccc(Cl)cc4)CC3)c(Cl)cnc2[nH]1 | binding, competition with immobilised ligand | 1 µM | remaining binding | 100%
COc1ncccc1-c1cnn2ccc(N3CCN(C(=O)OC(C)C)CC3)nc12 | binding, competition with immobilised ligand | 1 µM | remaining binding | 100%
Cn1cc(-c2cccc(N3CCc4c(sc5c4CC(C)(C)C5)C3=O)c2CO)cc(Nc2ccncn2)c1=O | enzyme activity, inhibitor | 1 µM | inhibition | 4%
